Experimental data taken from ChEMBL document CHEMBL1944559, “Phosphodiesterase inhibitors. Part 3: Design, synthesis and structure-activity relationships of dual PDE3/4-inhibitory fused bicyclic heteroaromatic-dihydropyridazinones with anti-inflammatory and bronchodilatory activity” (Bioorg Med Chem, 2012).

Tests used:
[1] = target: T1, cGMP-inhibited 3',5'-cyclic phosphodiesterase 3A (Homo sapiens, UniProt Q14432); experiment: Inhibition of human PDE3A catalytic domain
Summary of the method: (§1)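 IC50 determined in enzyme inhibition assays on the core catalytic domains of PDE3A and PDE4B, following previously reported protocols, from at least three experiments; roflumilast run as positive control.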

[2] = target: T2, 3',5'-cyclic-AMP phosphodiesterase 4B (Homo sapiens, UniProt Q07343); experiment: Inhibition of human PDE4B catalytic domain; summary of the method: as §1
T2 sequence (Q07343 whole entry, the tested form may be a part): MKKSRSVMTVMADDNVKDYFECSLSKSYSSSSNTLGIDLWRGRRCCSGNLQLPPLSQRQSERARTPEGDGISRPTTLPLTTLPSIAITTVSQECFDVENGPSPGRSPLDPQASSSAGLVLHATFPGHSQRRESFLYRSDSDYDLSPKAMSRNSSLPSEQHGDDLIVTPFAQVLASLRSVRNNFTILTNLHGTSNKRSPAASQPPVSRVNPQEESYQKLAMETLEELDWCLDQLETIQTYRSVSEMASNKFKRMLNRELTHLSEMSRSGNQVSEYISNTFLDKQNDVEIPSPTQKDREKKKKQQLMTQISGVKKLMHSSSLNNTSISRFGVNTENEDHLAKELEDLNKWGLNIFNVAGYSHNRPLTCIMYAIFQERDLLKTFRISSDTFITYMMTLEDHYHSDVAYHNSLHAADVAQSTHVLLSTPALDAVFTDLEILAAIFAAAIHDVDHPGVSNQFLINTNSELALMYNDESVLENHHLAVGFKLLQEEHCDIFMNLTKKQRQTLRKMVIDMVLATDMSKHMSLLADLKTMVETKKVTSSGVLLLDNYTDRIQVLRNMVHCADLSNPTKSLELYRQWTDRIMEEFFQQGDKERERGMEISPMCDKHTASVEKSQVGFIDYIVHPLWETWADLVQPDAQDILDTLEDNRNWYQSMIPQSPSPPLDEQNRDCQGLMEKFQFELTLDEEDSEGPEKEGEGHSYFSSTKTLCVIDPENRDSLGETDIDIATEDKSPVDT

[3] = system: Cavia porcellus; experiment: Inhibition of histamine-induced bronchoconstriction in Hartley guinea pig at 0.1 mg/kg, iv administered 30 mins prior histamine challenge; assay type: functional
Summary of the method: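 Guinea pigs given compound iv at 0.1 mg/kg before histamine challenge; bronchoconstriction measured by an established procedure; result expressed as % inhibition of constriction relative to control.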

[4] = system: Cavia porcellus; experiment: Inhibition of histamine-induced bronchoconstriction in Hartley guinea pig at 1 mg/kg, po administered 30 mins prior histamine challenge; assay type: functional
Summary of the method: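 Oral dosing at 1 mg/kg in guinea pigs before histamine challenge, by an established procedure; scored against control as ++ (≥70% inhibition of bronchoconstriction) or + (30–69%).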

[5] = system: Rattus norvegicus; experiment: Antiinflammatory activity in Wistar rat assessed as inhibition of LPS-induced TNFalpha release at 1 mg/kg, po; assay type: functional
[6] = target: T1, cGMP-inhibited 3',5'-cyclic phosphodiesterase 3A; experiment: Ratio of KCA-1450 IC50 to compound IC50 for human PDE3A catalytic domain
[7] = target: T2, 3',5'-cyclic-AMP phosphodiesterase 4B; experiment: Ratio of KCA-1450 IC50 to compound IC50 for human PDE4B catalytic domain

T1 sequence (Q14432 whole entry, the tested form may be a part): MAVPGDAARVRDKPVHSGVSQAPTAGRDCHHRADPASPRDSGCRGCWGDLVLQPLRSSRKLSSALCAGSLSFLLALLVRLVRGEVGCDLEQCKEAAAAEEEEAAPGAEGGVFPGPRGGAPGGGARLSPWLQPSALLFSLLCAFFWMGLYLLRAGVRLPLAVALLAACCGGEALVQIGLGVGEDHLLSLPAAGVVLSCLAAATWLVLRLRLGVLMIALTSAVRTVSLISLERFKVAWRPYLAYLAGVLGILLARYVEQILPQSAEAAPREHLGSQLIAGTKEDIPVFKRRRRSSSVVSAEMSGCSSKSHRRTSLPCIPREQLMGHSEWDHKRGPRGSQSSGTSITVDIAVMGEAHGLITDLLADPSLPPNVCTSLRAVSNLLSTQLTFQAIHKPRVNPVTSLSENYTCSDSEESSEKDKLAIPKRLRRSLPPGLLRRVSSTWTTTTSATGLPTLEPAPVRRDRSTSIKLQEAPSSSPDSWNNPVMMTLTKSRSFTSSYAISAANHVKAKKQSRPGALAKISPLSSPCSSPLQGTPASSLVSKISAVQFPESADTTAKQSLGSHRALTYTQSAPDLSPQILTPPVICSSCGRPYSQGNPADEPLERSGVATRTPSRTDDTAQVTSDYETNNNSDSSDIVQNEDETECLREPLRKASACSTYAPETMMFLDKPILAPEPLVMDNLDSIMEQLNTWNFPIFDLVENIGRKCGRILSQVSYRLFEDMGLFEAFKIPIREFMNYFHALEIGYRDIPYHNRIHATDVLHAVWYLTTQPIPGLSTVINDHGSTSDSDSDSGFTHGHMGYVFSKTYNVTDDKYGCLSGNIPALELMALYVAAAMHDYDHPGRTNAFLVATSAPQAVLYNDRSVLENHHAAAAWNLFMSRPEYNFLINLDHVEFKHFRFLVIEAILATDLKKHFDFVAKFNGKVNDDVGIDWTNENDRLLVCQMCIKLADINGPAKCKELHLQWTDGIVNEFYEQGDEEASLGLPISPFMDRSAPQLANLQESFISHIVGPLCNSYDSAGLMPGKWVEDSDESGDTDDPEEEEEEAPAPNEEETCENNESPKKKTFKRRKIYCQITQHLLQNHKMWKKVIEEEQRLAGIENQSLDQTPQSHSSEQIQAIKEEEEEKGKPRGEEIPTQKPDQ

COc1ccc(C2=NNC(=O)CC2C)c2nc(C(F)(F)F)nn12 (racemic)
IC50 [1]: 10200 nM
IC50 [2]: 430 nM

COc1ccc(C2=NNC(=O)CC2C)n2cc(C(F)(F)F)nc12 (racemic)
IC50 [1]: 1450 nM
IC50 [2]: 260 nM
inhibition in vivo at 0.1 mg/kg [3]: 99%
inhibition in vivo at 1 mg/kg [4]: > 30%
inhibition in vivo at 1 mg/kg [5]: 62%

COc1ccc(C2=NNC(=O)CC2C)c2oc(C(F)(F)F)nc12 (racemic)
IC50 [1]: 5740 nM
IC50 [2]: 1010 nM

COc1ccc(C2=NNC(=O)CC2C)c2nc(C(F)(F)F)oc12 (racemic)
IC50 [1]: 6430 nM
IC50 [2]: 1520 nM

COc1ccc(C2=NNC(=O)CC2C)c2sc(C(F)(F)F)nc12 (racemic)
IC50 [1]: 150 nM
IC50 [2]: 21 nM
inhibition in vivo at 0.1 mg/kg [3]: 97%
inhibition in vivo at 1 mg/kg [4]: ≥ 70%
inhibition in vivo at 1 mg/kg [5]: 80%
Ratio IC50 [6]: 16
Ratio IC50 [7]: 3

COc1ccc(C2=NNC(=O)CC2C)c2cc(C(F)(F)F)sc12 (racemic)
IC50 [1]: 2850 nM
IC50 [2]: 280 nM
inhibition in vivo at 0.1 mg/kg [3]: 17%

COc1ccc(C2=NNC(=O)CC2C)c2ccc(C(F)(F)F)nc12 (racemic)
IC50 [1]: 970 nM
IC50 [2]: 350 nM
inhibition in vivo at 0.1 mg/kg [3]: 99%
inhibition in vivo at 1 mg/kg [4]: ≥ 70%
inhibition in vivo at 1 mg/kg [5]: 68%
Ratio IC50 [6]: 2.5

COc1ccc(C2=NNC(=O)CC2C)c2[nH]c(C(F)(F)F)nc12 (racemic)
IC50 [1]: 22200 nM
IC50 [2]: 300 nM

COc1ccc(C2=NNC(=O)CC2C)c2cc(C(F)(F)F)oc12 (racemic)
IC50 [1]: 19800 nM
IC50 [2]: 380 nM

CCc1cc2c(C3=NNC(=O)CC3C)ccc(OC)n2c1 (racemic)
IC50 [1]: 20700 nM
IC50 [2]: 3490 nM
